Our source for the GI50, IC50 and inhibition values is ChEMBL document CHEMBL1152334, “Quassinoid inhibition of AP-1 function does not correlate with cytotoxicity or protein synthesis inhibition” (J Nat Prod, 2009).

Test [1] is described as follows: Growth inhibition of human NCI60 cells. The class given is functional.
A short description of test [2]: Inhibition of protein synthesis in cell-free extract of mouse Krebs2 cells by SDS-PAGE. It counts as functional.
Test [3] concerns HeLa. Put plainly: Inhibition of protein synthesis in human HeLa cells assessed as [35S]methionine incorporation into protein treated for 45 mins before [35S]methionine addition by Whatman paper analysis. It counts as functional, cell-based.
Test [4] is described as follows: Growth inhibition of human AP-1 beta-lactamase reporter screening assay cells at 1 uM. Conditions: AP-1 reporter cells.
The target in test [5] is Transcription factor Jun (Homo sapiens) (UniProt P05412). Kind of test: Inhibition of TPA-induced AP1 transfected in HEK293 cells assessed as inhibition of […] reporter activity at 0.1 to 10 uM treated 1 hr before TPA stimulation measured after 18 hrs by luciferase reporter gene assay. The class given is cell-based. In short, it runs like this:
(§1)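 HEK293 cells were grown in DMEM with 10% FBS at 37 °C and 5% CO2. They were transiently transfected with a luciferase reporter (0.1 µg/well); reporters were AP-1 (four TRE consensus copies from GCN4), NF-κB (five responsive-element copies) or SRE. After 24 h, medium went to DMEM with 0.2% FBS. Cells were pretreated 1 h with compound or DMSO, then given TPA 10 ng/mL for 18 h. Firefly luciferase was read from passive-lysis lysates, TPA alone = 100%, in quadruplicate.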

For test [6], the system named is HEK293. Kind of test: Inhibition of TPA-induced NF-kappaB transfected in HEK293 cells at 0.1 to 10 uM treated 1 hr before TPA stimulation measured after 18 hrs by luciferase reporter gene assay. The class given is cell-based. In short, it runs like this:
as §1

In test [7] the test system is Nucleic Acid. Put plainly: Inhibition of TPA-induced SRE transfected in HEK293 cells at 0.1 to 10 uM treated 1 hr before TPA stimulation measured after 18 hrs by luciferase reporter gene assay. It counts as cell-based. A digest of the protocol:
as §1

The source made the active and inactive calls. No cut-off for these calls is given here.

Chain of Transcription factor Jun (Homo sapiens) (P05412 whole entry): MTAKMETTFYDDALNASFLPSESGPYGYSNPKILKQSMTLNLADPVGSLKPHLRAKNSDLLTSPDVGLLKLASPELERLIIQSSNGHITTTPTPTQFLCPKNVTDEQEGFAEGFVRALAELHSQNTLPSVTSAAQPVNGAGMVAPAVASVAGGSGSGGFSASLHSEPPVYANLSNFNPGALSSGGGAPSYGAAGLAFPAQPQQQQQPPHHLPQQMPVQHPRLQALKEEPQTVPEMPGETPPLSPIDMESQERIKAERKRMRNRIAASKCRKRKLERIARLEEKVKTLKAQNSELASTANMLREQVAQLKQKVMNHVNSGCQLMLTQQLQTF

Regarding `CC1=CC(=O)[C@H](O)[C@@]2(C)[C@@H]1C[C@H]1OC(=O)[C@@H](OC(=O)C(C)(C)CO)[C@@H]3[C@@H](C)[C@@H](O)[C@]4(O)OC[C@@]31[C@@H]42`, in test [1] (Homo sapiens, NCI60), halving of growth (GI50) required 95 nM.
The same measure, in the same setting: the result for `CC1=CC(=O)[C@H](O)[C@@]2(C)[C@@H]1C[C@H]1OC(=O)C(OC(=O)CC3=CCCC3)[C@H]3[C@@H](C)[C@@H](O)[C@]4(O)OC[C@]13[C@@H]42` (some centres undefined) reads 40000 nM.
The same measure, in the same setting: for `COC(=O)[C@@]12OC[C@]34[C@H]([C@H](O)[C@@H]1O)[C@@]1(C)CC(=O)C(OC(C)=O)=C(C)[C@H]1C[C@H]3OC(=O)[C@@H](OC(=O)C=C(C)C)[C@@H]24` the value was 790 nM; for `C=C1[C@@H](O)[C@@]2(O)OC[C@@]34[C@H]1[C@@H](OC(=O)C/C=C(\C)CCCCC)C(=O)O[C@@H]3C[C@H]1C(C)=CC(=O)[C@@H](O)[C@]1(C)[C@@H]24`, 1.5 nM; for `COC(=O)[C@@]12OC[C@]34[C@H]([C@@H](O)C1O)[C@@]1(C)CC(=O)C(OC(=O)CC(C)C(F)(F)F)=C(C)[C@@H]1C[C@H]3OC(=O)[C@H](O)[C@H]42` (some centres undefined), 2900 nM.
`COC(=O)[C@@]12OC[C@]34[C@H]([C@@H](O)C1O)[C@@]1(C)CC(=O)C(O)=C(C)[C@@H]1C[C@H]3OC(=O)[C@H](OC(=O)CC(C)C(F)(F)F)[C@H]42` (some centres undefined): the GI50 in test [1] (Homo sapiens, NCI60) was determined as 28 nM.
On the same count and under the same terms, the result for `COC(=O)[C@@]12OC[C@]34[C@H]([C@@H](O)C1O)[C@@]1(C)CC(=O)C(O)=C(C)[C@@H]1C[C@H]3OC(=O)[C@H](OC(=O)/C=C(/c1ccccc1)C(F)(F)F)[C@H]42` (some centres undefined) reads 3600 nM; that for `C=C1[C@@H](O)[C@]2(O)OC[C@@]34[C@H]1[C@@H](OC(=O)C/C=C/CCCCCCCC)C(=O)O[C@@H]3C[C@H]1C(C)=CC(=O)[C@@H](O)[C@]1(C)[C@@H]24`, 24 nM; that for `CC(C)=CC(=O)O[C@H]1C(=O)O[C@@H]2C[C@H]3C(C)=CC(=O)[C@@H](O)[C@]3(C)[C@H]3[C@@]4(O)OC[C@]32[C@@H]1[C@@H](C)[C@H]4O`, 21 nM.
On to `C=C1[C@@H](O)[C@@]2(O)OC[C@@]34[C@H]1[C@@H](OC(=O)C/C=C/CCCCCCCC)C(=O)O[C@@H]3C[C@H]1C(C)=CC(=O)[C@@H](O)[C@]1(C)[C@@H]24`, for which the IC50 in test [2] was below 10 µM; in test [3], above 2000 nM. Also, in test [1] (Homo sapiens, NCI60), the GI50 turned out to be 24 nM.
Compound `COC(=O)[C@@]12OC[C@]34[C@H]([C@@H](O)C1O)[C@@]1(C)CC(=O)C(OC(=O)/C=C(/c5ccccc5)C(F)(F)F)=C(C)[C@@H]1C[C@H]3OC(=O)[C@H](O)[C@H]42` (some centres undefined) came in with a concentration for 50% growth inhibition (GI50) in test [1] (Homo sapiens, NCI60) of 7400 nM.
Still for that read-out and setting: the result for `CC(C)=CC(=O)O[C@@H]1[C@H]2C(C)=CC(=O)[C@@H](O)[C@]2(C)[C@H]2[C@@]3(O)OC[C@@]24[C@@H]1OC(=O)C[C@H]4[C@@H](C)[C@H]3O` reads 19 nM.
The same measure, in the same setting: for `COC(=O)[C@@]12OC[C@]34[C@H]([C@@H](O)[C@@H]1O)[C@@]1(C)C=C5OC(=O)C=C5[C@@H](C)[C@@H]1C[C@H]3OC(=O)[C@H](O)[C@@H]24` the value was 160 nM.
In test [1], `CC[C@](C)(O)C(=O)O[C@H]1C(=O)O[C@@H]2C[C@H]3C(C)=CC(=O)[C@@H](O)[C@]3(C)[C@H]3[C@@]4(O)OC[C@]32[C@@H]1[C@@H](C)[C@H]4O` (stereo in doubt) [GLAUCARUBINONE] came in with a GI50 of 21000 nM.
For `CC[C@](C)(O)C(=O)O[C@H]1C(=O)O[C@@H]2C[C@H]3C(C)=CC(=O)[C@@H](O)[C@]3(C)[C@H]3[C@@]4(O)OC[C@]32[C@@H]1[C@@H](C)[C@H]4O` (stereo in doubt; 4) [GLAUCARUBINONE], the concentration for half-maximal inhibition (IC50) in test [2] is 0.29 µM; in test [3], 270 nM. In addition, in test [1], the GI50 came to 1800 nM. This compound gave an inhibition at 1 µM in test [4] below 25%.
`COC(=O)[C@@]12OC[C@]34[C@H]([C@@H](O)[C@@H]1O)[C@@]1(C)CC(=O)C(O)=C(C)[C@@H]1C[C@H]3OC(=O)[C@H](OC(=O)/C=C(\C)C(C)C)[C@@H]24` [BRUCEANTIN]: the IC50 in test [2] was found to be 0.41 µM; in test [3], 51 nM. The GI50 in test [1] (Homo sapiens, NCI60) turned out to be 5 nM.
In test [1] (Homo sapiens, NCI60), `CC(C)CC(=O)O[C@H]1C(=O)O[C@@H]2C[C@H]3[C@H](C)C(=O)C(O[C@@H]4O[C@H](CO)[C@@H](O)[C@H](O)[C@H]4O)=C[C@]3(C)[C@H]3[C@@H](O)[C@H](O)[C@]4(C(=O)O)OC[C@]32[C@@H]14` [BRUCEOSIDE E] came in with a GI50 of 52000 nM.
Still for that read-out and setting: the result for `CC(=O)OC(C)(C)/C(C)=C/C(=O)O[C@H]1C(=O)O[C@@H]2C[C@H]3[C@H](C)C(=O)C(O[C@@H]4O[C@H](CO)[C@@H](O)[C@H](O)[C@H]4O)=C[C@]3(C)[C@H]3[C@@H](O)[C@H](O)[C@]4(C(=O)O)OC[C@]32[C@@H]14` [BRUCEOSIDE F] reads 74000 nM.
`COC(=O)[C@]12OC[C@]34[C@H]([C@@H](O)[C@@H]1O)[C@@]1(C)CC(=O)C(O)=C(C)[C@@H]1C[C@H]3OC(=O)[C@H](OC(=O)C=C(C)C)[C@@H]24` [BRUSATOL]: the inhibition result in test [5], in test [6] and in test [7] was “inactive” throughout. In addition, the IC50 is 0.23 µM in test [2] and below 1000 nM in test [3]. The GI50 in test [1] (Homo sapiens, NCI60) is 260 nM.
On to `CC1=CC(=O)[C@@H](O)[C@]2(C)[C@H]3[C@]4(O)OC[C@]35[C@H]([C@@H](C)[C@H]4O)[C@@H](O)C(=O)O[C@@H]5C[C@@H]12` [GLAUCARUBOLONE], for which, in test [1] (Homo sapiens, NCI60), the 50% growth inhibitory concentration (GI50) is 290 nM.
Regarding `CC1=C[C@H](O)[C@@H](O)[C@]2(C)[C@H]3[C@@]4(O)OC[C@]35[C@H]([C@@H](C)[C@H]4O)[C@@H](O)C(=O)O[C@@H]5C[C@@H]12` [GLAUCARUBOL], the IC50 in test [2] was above 30 µM; in test [3], above 2000 nM. Halving of growth in test [1] (Homo sapiens, NCI60) (GI50) required 41000 nM.
Consider `C/C=C(\C)C(=O)O[C@@H]1[C@H]2C(C)=CC(=O)[C@@H](O)[C@]2(C)[C@H]2[C@@]3(O)OC[C@]24[C@H]([C@@H](C)[C@H]3O)[C@@H](OC(C)=O)C(=O)O[C@H]14` [HANNOAENONE], for which the GI50 in test [1] (Homo sapiens, NCI60) turned out to be 40 nM.
Same read-out and setting: for `CC(=O)O[C@H]1C(=O)O[C@@H]2C[C@H]3C(C)=CC(=O)[C@@H](O)[C@]3(C)[C@H]3[C@]4(O)OC[C@]32[C@@H]1[C@@H](C)[C@H]4O` [HOLACANTHONE] the value was 30 nM.
On the same count and under the same terms, the result for `COC(=O)[C@]12OC[C@]34[C@H]([C@@H](O)[C@@H]1O)[C@@]1(C)[C@H](O)C(=O)C=C(C)[C@@H]1C[C@H]3OC(=O)[C@H](OC(=O)CC(C)C)[C@@H]24` [ISOBRUCEIN A] reads 17 nM; that for `COC(=O)[C@@]12OC[C@]34[C@H]([C@@H](O)[C@@H]1O)[C@@]1(C)[C@H](O)C(=O)C=C(C)[C@@H]1C[C@H]3OC(=O)[C@H](OC(C)=O)[C@@H]24` [ISOBRUCEIN B], 100 nM.
Still for that read-out and setting: the result for `CC[C@@](O)(CC(=O)O[C@@H]1C(=O)O[C@@H]2C[C@@H]3C(C)=CC(=O)[C@H](O)[C@]3(C)[C@H]3[C@]4(O)OC[C@]32[C@@H]1[C@@H](C)[C@H]4O)C(C)C` [PENINSULARINONE] reads 1 nM.
Take `COC1=C[C@@H](C)[C@@H]2C[C@H]3OC(=O)C[C@H]4C(C)=C(OC)C(=O)[C@H]([C@@]2(C)C1=O)[C@@]34C` [QUASSIN]: the inhibition entry in test [5], in test [6] and in test [7] was “inactive” each time. The half-maximal inhibitory concentration (IC50) in test [2] is above 30 µM; in test [3], above 2000 nM.
For the compound `COC(=O)[C@]12OC[C@]34[C@H]([C@@H](O)[C@@H]1O)[C@@]1(C)C=C5OC(=O)C=C5[C@@H](C)[C@@H]1C[C@H]3OC(=O)[C@H](OC(C)=O)[C@@H]24` [SERGEOLIDE], the IC50 was 0.07 µM in test [2] and below 1000 nM in test [3]. This compound also showed a GI50 in test [1] (Homo sapiens, NCI60) of 3.8 nM.
In test [1] (Homo sapiens, NCI60), `CC[C@@H](C)C(=O)O[C@H]1C(=O)O[C@@H]2C[C@H]3C(C)=CC(=O)[C@@H](O)[C@]3(C)[C@H]3[C@@H](O)[C@H](O)[C@]4(C)OC[C@]32[C@@H]14` [SIMALIKALACTONE D] returned a concentration for 50% growth inhibition (GI50) of 39 nM.
